# Experimental data reported in ChEMBL document CHEMBL1154548, “Synthesis and initial evaluation of novel, non-peptidic antagonists of the alpha(v)-integrins alpha(v)beta(3) and alpha(v)beta(5)” (Bioorg Med Chem Lett, 2009).
# Columns and labels:
# Integrin alpha-V/beta-3 = Integrin alpha-V/beta-3 (Homo sapiens, UniProt P05106+P06756); assay: Binding affinity to human integrin alphavbeta3 receptor by TRF assay
# Method in brief: (§1)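 Wells were coated with αvβ3 or αvβ5 overnight at 4 °C in buffer A (50 mM Tris–HCl pH 7.4, 100 mM NaCl, 1 mM each MgCl₂, CaCl₂, MnCl₂), then blocked with 1% BSA for 1 h at RT. Compound and 20 nM Eu³⁺-vitronectin in buffer A plus DTPA and 0.05% BSA were added for 1 h at RT. Wells were washed, enhancement solution was added for 10 min with shaking, and time-resolved fluorescence was read.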
# Integrin alpha-V = Integrin alpha-V (Homo sapiens, UniProt P06756+P18084); assay: Binding affinity to human integrin alphavbeta5 receptor by TRF assay; method in brief: as §1
# Chain of Integrin alpha-V (P06756 whole entry, one chain of several): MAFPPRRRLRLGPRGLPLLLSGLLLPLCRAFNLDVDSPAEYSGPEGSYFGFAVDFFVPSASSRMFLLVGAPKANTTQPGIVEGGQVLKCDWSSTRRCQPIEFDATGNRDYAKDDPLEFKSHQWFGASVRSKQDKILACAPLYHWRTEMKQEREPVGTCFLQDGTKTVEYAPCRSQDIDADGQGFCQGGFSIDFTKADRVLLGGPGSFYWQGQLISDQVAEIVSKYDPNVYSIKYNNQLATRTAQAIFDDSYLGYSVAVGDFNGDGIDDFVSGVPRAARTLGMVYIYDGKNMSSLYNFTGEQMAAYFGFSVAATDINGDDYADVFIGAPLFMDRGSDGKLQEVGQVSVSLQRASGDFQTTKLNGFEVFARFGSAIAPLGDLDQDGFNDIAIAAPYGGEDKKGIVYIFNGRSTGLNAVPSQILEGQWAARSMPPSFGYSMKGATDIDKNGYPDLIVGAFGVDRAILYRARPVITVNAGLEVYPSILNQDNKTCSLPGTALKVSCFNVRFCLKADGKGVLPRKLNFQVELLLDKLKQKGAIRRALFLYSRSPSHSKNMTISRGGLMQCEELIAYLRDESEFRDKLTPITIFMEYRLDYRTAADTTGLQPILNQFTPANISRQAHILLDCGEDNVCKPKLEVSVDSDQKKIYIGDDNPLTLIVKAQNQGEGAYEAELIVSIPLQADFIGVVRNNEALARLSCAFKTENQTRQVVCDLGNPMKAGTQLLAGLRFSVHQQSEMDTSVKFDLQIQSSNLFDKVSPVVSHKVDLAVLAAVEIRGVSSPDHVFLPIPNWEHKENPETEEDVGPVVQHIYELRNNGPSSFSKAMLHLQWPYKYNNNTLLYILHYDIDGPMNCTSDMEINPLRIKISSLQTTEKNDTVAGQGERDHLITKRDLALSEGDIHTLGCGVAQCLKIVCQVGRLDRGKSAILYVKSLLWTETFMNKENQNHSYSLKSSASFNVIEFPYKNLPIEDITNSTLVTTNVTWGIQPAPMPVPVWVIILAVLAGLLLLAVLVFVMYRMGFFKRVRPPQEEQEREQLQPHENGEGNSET
# [1] = biological target: Integrin alpha-IIb/beta-3 (Homo sapiens, UniProt P05106+P08514); assay: Binding affinity to human integrin […] receptor by TRF assay; type: protein-complex assay
# Chain of Integrin alpha-IIb/beta-3 (P05106 27-788 limits assumed): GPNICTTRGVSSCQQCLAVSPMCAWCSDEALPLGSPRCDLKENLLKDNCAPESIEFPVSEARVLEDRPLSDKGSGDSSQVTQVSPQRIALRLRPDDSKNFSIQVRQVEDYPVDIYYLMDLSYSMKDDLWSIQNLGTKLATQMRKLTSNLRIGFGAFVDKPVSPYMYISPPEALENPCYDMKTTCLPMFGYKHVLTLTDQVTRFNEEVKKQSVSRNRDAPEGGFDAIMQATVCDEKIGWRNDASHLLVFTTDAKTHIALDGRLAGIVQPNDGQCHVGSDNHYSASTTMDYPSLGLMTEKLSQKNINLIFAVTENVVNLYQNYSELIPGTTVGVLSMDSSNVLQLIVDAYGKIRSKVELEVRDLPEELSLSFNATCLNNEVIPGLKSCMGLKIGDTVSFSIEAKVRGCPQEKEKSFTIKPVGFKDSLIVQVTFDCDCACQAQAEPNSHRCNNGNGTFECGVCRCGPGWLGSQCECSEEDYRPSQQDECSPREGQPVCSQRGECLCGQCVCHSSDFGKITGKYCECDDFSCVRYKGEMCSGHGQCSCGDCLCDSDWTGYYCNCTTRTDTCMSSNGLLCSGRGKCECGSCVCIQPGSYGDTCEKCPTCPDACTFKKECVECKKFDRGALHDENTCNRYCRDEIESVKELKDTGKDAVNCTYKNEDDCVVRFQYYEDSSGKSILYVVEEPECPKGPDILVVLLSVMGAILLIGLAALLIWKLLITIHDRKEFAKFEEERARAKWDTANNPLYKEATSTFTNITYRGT
# Chain of Integrin alpha-IIb/beta-3 (P08514 32-887 limits assumed): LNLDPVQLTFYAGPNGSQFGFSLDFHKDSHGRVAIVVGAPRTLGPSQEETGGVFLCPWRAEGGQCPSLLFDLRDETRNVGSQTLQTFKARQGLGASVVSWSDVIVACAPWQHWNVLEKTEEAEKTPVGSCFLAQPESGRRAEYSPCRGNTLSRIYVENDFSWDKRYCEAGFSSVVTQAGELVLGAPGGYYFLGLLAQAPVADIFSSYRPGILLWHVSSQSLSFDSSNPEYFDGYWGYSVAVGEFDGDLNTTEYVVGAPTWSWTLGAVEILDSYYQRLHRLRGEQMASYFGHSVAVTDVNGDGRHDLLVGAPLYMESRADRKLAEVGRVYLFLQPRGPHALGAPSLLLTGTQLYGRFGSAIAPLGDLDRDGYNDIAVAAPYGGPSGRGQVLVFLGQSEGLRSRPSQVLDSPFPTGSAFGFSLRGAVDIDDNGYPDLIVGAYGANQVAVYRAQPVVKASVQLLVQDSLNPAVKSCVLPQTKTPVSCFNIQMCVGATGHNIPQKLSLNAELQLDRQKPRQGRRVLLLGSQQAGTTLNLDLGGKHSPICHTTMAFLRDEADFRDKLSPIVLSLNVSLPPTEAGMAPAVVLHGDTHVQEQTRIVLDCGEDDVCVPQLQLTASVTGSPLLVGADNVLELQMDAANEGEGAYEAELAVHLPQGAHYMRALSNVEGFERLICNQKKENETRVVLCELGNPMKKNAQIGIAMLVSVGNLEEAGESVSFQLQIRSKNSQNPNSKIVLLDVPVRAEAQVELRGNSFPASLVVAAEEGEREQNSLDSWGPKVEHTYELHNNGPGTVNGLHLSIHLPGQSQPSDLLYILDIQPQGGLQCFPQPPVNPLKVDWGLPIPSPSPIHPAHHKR
# Chain of Integrin alpha-IIb/beta-3 (P08514 891-1039 limits assumed): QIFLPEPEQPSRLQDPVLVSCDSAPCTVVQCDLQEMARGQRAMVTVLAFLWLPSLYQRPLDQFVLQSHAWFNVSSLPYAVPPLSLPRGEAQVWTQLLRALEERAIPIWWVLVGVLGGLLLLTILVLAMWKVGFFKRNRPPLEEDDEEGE
# Method in brief: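 Purified αIIbβ3 coated overnight at 4 °C in buffer A (50 mM Tris–HCl pH 7.4, 100 mM NaCl, 1 mM each MgCl₂, CaCl₂, MnCl₂), then blocked with 1% BSA for 1 h at RT. Compound plus 20 nM Eu³⁺-fibrinogen in buffer A with DTPA and 0.05% BSA, 1 h at RT. After washing, enhancement solution was added for 10 min with shaking and time-resolved fluorescence was read.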
# HUVEC [2] = assay: Inhibition of FGF-induced HUVEC proliferation after 48 hrs; type: functional, cell-based; details: Homo sapiens
# Method in brief: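 HUVEC were seeded at 1000 cells/well in complete EBM-2 and cultured 24 h at 37 °C with 5% CO₂. Medium was replaced with EBM-2 containing 2% FBS, 3 ng/mL FGF and compound, and cells were grown a further 48 h. Cells were fixed in glutaraldehyde, stained with crystal violet, destained in acetic acid and read by absorbance at 595. Means of two experiments with SD.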
# HUVEC [3] = assay: Inhibition of VEGF-induced HUVEC proliferation after 48 hrs; type: functional, cell-based; details: Homo sapiens
# HUVEC [4] = assay: Inhibition of HUVEC migration after 4 hrs; type: functional, cell-based; details: Homo sapiens
# Method in brief: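 Boyden-chamber filters were coated with vitronectin in HEPES/NaCl/divalent-cation buffer for 1 h at 37 °C, then blocked with 2% BSA for 1 h. HUVEC were added to the upper chamber at 20,000/well in migration buffer with or without compound and incubated 4 h at 37 °C. Non-migrated cells were removed; migrated cells were fixed, stained with crystal violet, photographed and quantified. Means of two experiments with SD.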
# [5] = Apparent permeability across human Caco-2 cells; type: ADME, cell-based
# Chain of Integrin alpha-V/beta-3 (P05106 27-788 limits assumed): as the sequence (P05106 27-788 limits assumed) above
# Chain of Integrin alpha-V/beta-3 (P06756 31-889 limits assumed): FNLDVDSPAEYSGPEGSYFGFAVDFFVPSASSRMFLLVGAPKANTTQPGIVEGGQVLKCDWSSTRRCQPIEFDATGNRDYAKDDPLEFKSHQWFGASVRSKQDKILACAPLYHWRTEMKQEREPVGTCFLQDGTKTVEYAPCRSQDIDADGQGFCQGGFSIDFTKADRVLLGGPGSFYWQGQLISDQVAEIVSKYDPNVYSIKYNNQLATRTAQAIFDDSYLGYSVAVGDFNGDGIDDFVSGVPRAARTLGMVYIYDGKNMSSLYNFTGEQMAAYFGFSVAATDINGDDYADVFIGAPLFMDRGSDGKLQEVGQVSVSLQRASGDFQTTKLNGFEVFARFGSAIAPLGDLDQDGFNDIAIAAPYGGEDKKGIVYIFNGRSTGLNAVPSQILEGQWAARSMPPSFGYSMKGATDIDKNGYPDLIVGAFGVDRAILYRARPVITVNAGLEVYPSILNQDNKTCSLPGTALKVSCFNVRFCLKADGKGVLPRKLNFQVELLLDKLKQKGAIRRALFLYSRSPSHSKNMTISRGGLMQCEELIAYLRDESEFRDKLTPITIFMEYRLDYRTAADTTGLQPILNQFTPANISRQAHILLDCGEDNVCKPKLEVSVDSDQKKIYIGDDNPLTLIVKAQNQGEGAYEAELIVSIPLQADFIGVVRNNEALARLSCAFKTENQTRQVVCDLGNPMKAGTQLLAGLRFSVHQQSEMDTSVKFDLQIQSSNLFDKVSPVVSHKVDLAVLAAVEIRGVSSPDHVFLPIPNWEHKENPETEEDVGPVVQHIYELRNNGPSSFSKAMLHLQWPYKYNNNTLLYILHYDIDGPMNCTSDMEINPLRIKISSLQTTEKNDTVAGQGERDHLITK
# Chain of Integrin alpha-V/beta-3 (P06756 891-1048 limits assumed): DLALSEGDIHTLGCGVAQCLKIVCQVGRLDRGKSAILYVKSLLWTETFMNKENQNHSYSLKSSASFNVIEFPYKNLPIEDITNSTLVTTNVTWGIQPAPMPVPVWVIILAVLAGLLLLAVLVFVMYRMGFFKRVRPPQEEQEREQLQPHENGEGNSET
Structure (SMILES),IC50 (Integrin alpha-V/beta-3),IC50 (Integrin alpha-V),IC50 [1],Papp [5],IC50 (HUVEC [2]),IC50 (HUVEC [3]),IC50 (HUVEC [4])
Cn1c(N)nc2c(Oc3ccc4c(c3)CN(CCC(=O)O)C4=O)cccc21,180 nM,4800 nM,> 10000 nM,,,,
Cn1c(N)nc2c(Oc3ccc4c(c3)CCN(CCC(=O)O)C4=O)cccc21,39 nM,600 nM,> 10000 nM,,,,
O=C(O)CCN1CCc2cc(Oc3cccc4c3nc3n4CCCN3)ccc2C1=O,7 nM,310 nM,6300 nM,,,,
O=C(O)CC(c1ccc2c(c1)OCO2)N1CCc2cc(Oc3cccc4c3nc3n4CCCN3)ccc2C1=O (stereo not given),2 nM,14 nM,167 nM,8.96 ×10⁻⁶ cm/s,2900 nM,1100 nM,40 nM
CC(C)[C@@H]1NC(=O)[C@@H](Cc2ccccc2)NC(=O)[C@H](CC(=O)O)NC(=O)CNC(=O)[C@H](CCCN=C(N)N)NC1=O [CYCLORGDFV],,,,,3100 nM,4500 nM,530 nM

# Continued by falling IC50 (Integrin alpha-V/beta-3), values first:
IC50 (Integrin alpha-V/beta-3),IC50 (Integrin alpha-V),IC50 [1],Papp [5],Structure (SMILES),IC50 (HUVEC [2]),IC50 (HUVEC [3]),IC50 (HUVEC [4])
370 nM,4300 nM,> 10000 nM,,Cn1c(N)nc2c(Oc3ccc4c(c3)CCCN(CCC(=O)O)C4=O)cccc21,,,
230 nM,2050 nM,,,Cn1c(N)nc2c(Oc3ccc(C(=O)NCCC(=O)O)cc3)cccc21,,,
1 nM,5 nM,323 nM,,O=C(O)CC(c1cccnc1)N1CCc2cc(Oc3cccc4c3nc3n4CCCN3)ccc2C1=O (stereo not given),1100 nM,4300 nM,37 nM
